This sample holds only a part of the variants without activity. Some results are limits rather than exact numbers.

B1: tRNA (parent)
chain: GUUCCGUUGGCGUAAUGGUAACGCGUCUCCCUCCUAAGGAGAAGACUGCGGGUUCGAGUCCCGUACGGAACG

The variants in the data set derive from B1. Put plainly: yeast fitness relative to wild type (ratio to wild type); higher = fitter; tRNA-Arg(CCU), competitive growth, 37 C, YPD. In outline:
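Variants of the tRNA-Arg(CCU) gene were chemically synthesised with a 3% per-site mutation rate across 69 sites and placed at the native genomic locus in Saccharomyces cerevisiae. Six parallel replicates of the pooled strains were competed in YPD at 37°C for 24 hours, and gene amplicons from the start and end populations were read by 100-nucleotide paired-end sequencing. Darwinian fitness relative to wild type was derived from changes in genotype frequencies. Genotypes required ≥ 100 starting reads, and estimates < 0.5 were set to 0.5.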
Consider G25C C31U U32A, for which the yeast fitness is at most 0.5.
Take C5U U8A: the yeast fitness turned out to be 0.632.
Take G10C C34A A57U G67C: the yeast fitness was found to be 0.64.
G12U U54C: the yeast fitness was determined as 0.59.
Regarding A21C C29G G51A, the yeast fitness amounted to 0.529.
Take U7G G9A A20U C31G C34U G67U: the yeast fitness was at most 0.5.
For the variant C24U A37G G39A G48C, the yeast fitness was at most 0.5.
On to G6C C33G A36C C49A C60G A65G A70U, for which the yeast fitness was at most 0.5.
The value for C11A G38A U53A was 0.543; that for C4G G9A A70C was 1.09.
For G6C A37C, the yeast fitness was determined as 0.693.
The value for U16C A43G was 1.13; that for A20G A42C A45C G67C was at most 0.5; that for G12C U54A was 0.701.
Turning to A15U A40G A42G A57U C62G C66U, the yeast fitness is at most 0.5.
Turning to G10C U26A C34G, the yeast fitness was at most 0.5.
Regarding U7C A43U C49G, the yeast fitness was at most 0.5.
Consider G9A U26C A36U G39A, for which the yeast fitness is at most 0.5.
Then U8G A21U C27G A65C, with at most 0.5; and U26A A40C C66A, with at most 0.5.
With U19A A21G C27U C33U, the yeast fitness was at most 0.5.
Then U32C C55A, with 0.632.
For the variant G10A A15G A42C, the yeast fitness is at most 0.5.
In the case of C31G C49G, the yeast fitness was 0.753.
Then G10A G38U G67C, with at most 0.5; and G48C G56A A70U, with 0.918; and C34U G50A G56C, with 0.662.
Regarding U35G G63A, the yeast fitness was 0.7.
As to G6C G23A C27U A45G U64A, the yeast fitness is at most 0.5.
Then C11G G23C C49U G56A G63A, with at most 0.5.
Consider G18A C24G C27U C62U, for which the yeast fitness was at most 0.5.
On to G9C C31G U54A G67C A69U, for which the yeast fitness was at most 0.5.
The value for A15U G41C was 0.784; that for C4A A45C was 0.754; that for G6A A42U was 0.784.
On to G6A A42C, for which the yeast fitness was found to be 0.894.
Consider A21C C22U C31U C33U, for which the yeast fitness is at most 0.5.
The value for C29A A37G was 0.545; that for C5A C24G C31G was 0.555; that for C49G G56C was 0.641.
The value for U8G G25C G41C was 0.644; that for C55A G63A was 0.55; that for C11A A15G C22U C29A A43U A45G A57U was at most 0.5.
Turning to U7C A43C C49A G56A, the yeast fitness is at most 0.5.
On to G10A G58C A65U, for which the yeast fitness is at most 0.5.
On to A21U C31A C34A G39C C61A, for which the yeast fitness is at most 0.5.
Regarding U7C G41A A42C G50C A65U, the yeast fitness was at most 0.5.
As to A15U U16A A21C C33G, the yeast fitness amounted to 0.558.
The value for A21G G38C was 0.674.
Consider C5U U8A A21G C49U G63C, for which the yeast fitness was at most 0.5.
In the case of U3G C11U U19C A20U A42C A65C A69U, the yeast fitness was found to be 0.537.
With C24U A43G, the yeast fitness amounted to 1.02.
Regarding C5U U28G C30G A40C A42U, the yeast fitness was at most 0.5.
The value for C27U A37C G51C G67U was 0.543; that for G51A C60U G67A was 0.567.
On to C55U U59C, for which the yeast fitness came out at 0.683.
As to U16C U26A G38C U47A C49A, the yeast fitness is at most 0.5.
As for G9A G63C, the yeast fitness was found to be 0.872.
For the variant C5U C27G C31G G50C G58C, the yeast fitness is 0.743.
The value for A36C G52A was at most 0.5; that for C11G A14C A42U G51C C60U was at most 0.5.
In the case of U3G G6A A14G G38C G41C A57C, the yeast fitness was found to be 0.62.
In the case of U35C A65C, the yeast fitness amounted to 0.807.
For the variant U13A A45G A65C, the yeast fitness is 0.656.
For the variant C5U U32C A42G, the yeast fitness stood at 0.531.
Regarding C11G A21G G51C, the yeast fitness stood at 0.872.
As to C34A A45G A57U C66U, the yeast fitness was at most 0.5.
For U16C A20U U32C, the yeast fitness was 0.615.
With U16A C34U, the yeast fitness was 0.663.
For the variant G17A G23C C33G C46A C66A, the yeast fitness is at most 0.5.
C11G A21U U26C: the yeast fitness is at most 0.5.
Take U16C G52A G56C: the yeast fitness was at most 0.5.
The value for C5U C33U C62A was 0.579.
On to C4U U13A A14U C29U A37G A57C, for which the yeast fitness is at most 0.5.
Regarding G10C A36U A69U, the yeast fitness was at most 0.5.
Turning to U32G A42C, the yeast fitness came out at 0.62.
Then G25A A40U U54C, with 0.565; and C27G A43C A57U, with 0.599.
Then C29G C55G, with 0.538.
As to A43G C61U A65U, the yeast fitness amounted to 0.567.
In the case of A21C C34A, the yeast fitness stood at 0.605.
As for U3A C4U C61G G63C, the yeast fitness was at most 0.5.
Regarding A14C C22U C24U U53A, the yeast fitness was at most 0.5.
In the case of A36C C49U G67C, the yeast fitness was 0.532.
On to U7A G9C G17C G48A G68C, for which the yeast fitness was at most 0.5.
Regarding C5A C24G G63A, the yeast fitness is at most 0.5.
The value for A14G C27U C46A was 0.673.
Consider C4U U19A A42C, for which the yeast fitness came to 0.825.
Regarding A15G G44U A57U G58A C66G, the yeast fitness was at most 0.5.
Turning to C11A U13A A20U C29G A36G C46U G58A, the yeast fitness was at most 0.5.
For the variant C4U A42C G58A, the yeast fitness worked out at 0.567.
As to C34G G41C, the yeast fitness came out at 0.617.
Consider C4A U28G G48A C49G G50U, for which the yeast fitness was at most 0.5.
With C4U C24A U47G U59C, the yeast fitness was at most 0.5.
C22G A45C: the yeast fitness is 0.583.
Consider U16G C22G U47G, for which the yeast fitness was determined as 0.557.
The value for G23A C30U G63A was at most 0.5; that for U8A G9A A37U C46U C61U C66U was at most 0.5.
For C22G A40U A43C, the yeast fitness stood at 0.698.
As to G6A G52A G63A, the yeast fitness is at most 0.5.
Then C27A C30A, with 0.766; and C4A C22G C27U, with 0.522.
For the variant U16A C49U, the yeast fitness was 0.946.
For C27A A40G A69U, the yeast fitness was found to be 0.582.
Consider G6C A21G C55A C61A, for which the yeast fitness was at most 0.5.
As to A21G A45G C46G A70U, the yeast fitness was at most 0.5.
As for G12C U28C C30U C66A, the yeast fitness is at most 0.5.
For the variant C22U A36C A37G A65G, the yeast fitness was at most 0.5.
Turning to C5G A21G U32C U47A G68A, the yeast fitness is at most 0.5.
Take G9A C49U C55A: the yeast fitness is at most 0.5.
Consider C4U C11G C34U, for which the yeast fitness was determined as 0.551.
For U13C G50U, the yeast fitness is 0.81.
With U13C A20G A37U C61A, the yeast fitness was at most 0.5.
With C11U U16C U26C A45C C46U, the yeast fitness was at most 0.5.
Then G10C A37G, with 0.656.
Take U7G U28C U59C U64C A70C: the yeast fitness was at most 0.5.
With C5A C30A A70U, the yeast fitness was 0.742.
G9A G51A A57U U59C: the yeast fitness is at most 0.5.
Then A21C G58C A65U, with 0.521; and C27G A43C A65U G67U, with at most 0.5.
Then U3C A20C G23C, with at most 0.5; and G12C C30U A43G, with 0.515.
Regarding C4U C29U C31U, the yeast fitness came to 0.538.
In the case of C46G U53A A65C, the yeast fitness was at most 0.5.
Then G38C A42G A70C, with at most 0.5.
As to C4G A40G G56C, the yeast fitness was found to be 0.537.
With A14G A42C C62A, the yeast fitness was at most 0.5.
With A20C A45C C46U, the yeast fitness was 0.587.
For A21G G48C, the yeast fitness came out at 1.01.
Consider U16C C55A A57C, for which the yeast fitness was at most 0.5.
The value for G25C A43U G50A was 0.704; that for C11G A21G C34G A40C was at most 0.5.
Turning to G18A A20U C31U, the yeast fitness was determined as 0.545.
Consider C24G G25A A45G C60A, for which the yeast fitness was at most 0.5.
C5A A20U C31U C61U U64A: the yeast fitness was at most 0.5.
The value for U7C A21C C34G U35G G44C C61G was 0.636; that for C5U A40C A42G was 0.558; that for C5A G6C C30G A42G was 0.606.
U3A G52A: the yeast fitness came to 0.764.
Consider C5A C33U C46G C66G G67A A69C, for which the yeast fitness is at most 0.5.
Take A14U C22U C30U C46U G52C: the yeast fitness is at most 0.5.
On to U3C A21C C22U C31U C33U, for which the yeast fitness is at most 0.5.
U7C C33G U59C: the yeast fitness stood at 0.59.
With G12A U28G U35C, the yeast fitness was at most 0.5.
Take A43U G48A C61G: the yeast fitness was at most 0.5.
G10A C27U U28C C30A G48A G50A: the yeast fitness stood at 0.985.
Take G48A C61G: the yeast fitness is 0.559.
For the variant C11A U32A, the yeast fitness was at most 0.5.
As for U2C C5A C24A, the yeast fitness was at most 0.5.
For A14G C34G A65U C66A, the yeast fitness was at most 0.5.
The value for G6A C11G C61G was at most 0.5; that for C29A A40C was 0.741; that for C4U G6A G44C A69U A70G was at most 0.5.
For the variant C11A G12A C66A, the yeast fitness was at most 0.5.
As to A15G A20G C31U, the yeast fitness was 0.59.
As for U47C, the yeast fitness stood at 1.
Consider C11G G52C U54C A57U, for which the yeast fitness was at most 0.5.
C4G C29U C30G G39C: the yeast fitness was at most 0.5.
Take C11G U28A G39A G48A G67A: the yeast fitness was at most 0.5.
The value for C4U U28G was 0.772; that for A42C U47C U54A G67C A69U was at most 0.5.
Consider U32G G39C G52C C61U, for which the yeast fitness was at most 0.5.
Then A15G G38C C49U, with 0.544.
The value for G25A U28A A43U was 0.835; that for U28C A45U G48C was 0.638; that for C5A G18C U19A C27A C33A C61G A70G was at most 0.5.
On to U13A G23A A36C G38A C61G, for which the yeast fitness is at most 0.5.

(Values after the RNAGym collection of RNA variant scans (doi:10.1126/science.aae0568).)
